# Assay results of several laboratories.
# Protocols differ between the studies behind these lines.
SMILES,assay,system,setting,measurement,value
C[C@]12CC[C@H]3[C@@H](CCC4=CC(=O)CC[C@@]43C)[C@@H]1CC[C@@H]2O,metabolic stability,"Sprague-Dawley rat, hepatocytes",1 µM,hepatocyte CLint,240 µL/min/10⁶ cells
Cc1ncc2n1-c1ccc(Cl)cc1C(c1ccccc1F)=NC2,metabolic stability,"Sprague-Dawley rat, hepatocytes","0.5 µM, pH 7.4",hepatocyte CLint,160 µL/min/10⁶ cells
O=C1NC(=O)[C@](CNC(=O)c2cnn(-c3ccccc3)n2)(C2CC2)N1,HPLC,,pH 7.5,chromatographic logD,1.8
COc1ccc2c(c1)[C@]13CCCC[C@@H]1[C@H](C2)N(C)CC3,metabolic stability,"Sprague-Dawley rat, hepatocytes","0.5 µM, pH 7.4",hepatocyte CLint,97 µL/min/10⁶ cells
COc1ccc([C@@]23Oc4cc(OC)cc(OC)c4[C@@]24NC(C)=N[C@@]4(O)[C@H](C(=O)N(C)OC)[C@H]3c2ccccc2)cc1,metabolic stability,"rat, liver microsomes",,microsomal CLint,12.2 µL/min/mg
COc1ccsc1CNCC[C@@]1(c2ccccn2)CCOC2(CCCC2)C1,,"human, plasma","intravenous, 1.5 mg, single dose, infusion",clearance,721 mL/min
CNC(C)Cc1ccc2nsnc2c1 (stereo not drawn),metabolic stability,"human, liver microsomes",0.5 µM,microsomal CLint,13.1 µL/min/mg
Cn1nccc1[C@]1(CNC(=O)c2ccc(F)c(F)c2-c2ccc(C(F)(F)F)cc2)NC(=O)NC1=O,HPLC,,pH 7.5,chromatographic logD,2.3
CONC(=O)[C@H]1[C@@H](O)[C@@]2(O)c3c(OC)cc(OC)cc3O[C@@]2(c2ccc(OC)cc2)[C@@H]1c1ccccc1,metabolic stability,"rat, liver microsomes",,microsomal CLint,23.8 µL/min/mg
